ChEMBL document CHEMBL1147895, “Novel synthetic approach to N-aryl-4-(3-pyridyl)thiazol-2-amine and analogues using HMCM-41 as catalyst, and their biological evaluation as human platelet aggregation inhibitors” (Eur J Med Chem, 2007)

These compounds were tested on Platelet (assay: Inhibition of ADP-induced human platelet aggregation).
Type: functional, cell-based
Summary of the method: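 Human PRP from fasted, medication-free healthy male volunteers: citrated blood (0.38% final) spun at 800 rpm for 10 min; PPP from a 2500 rpm, 10 min spin. Compounds in DMSO (0.01% final) preincubated 2 min at 37 °C before ADP activation. Born turbidimetry; maximum curve height read, % inhibition versus vehicle; IC50 from linear regression of % inhibition against concentration.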

| IC50 | Compound |
| --- | --- |
| > 10 µM | CC(C)(C(=O)O)N1CCC(Nc2nc(-c3ccc(C(=N)N)cc3)cs2)CC1 |
| 1.8 µM | N=C(N)c1ccc(-c2csc(NC3CCN(CCC(=O)O)CC3)n2)cc1 |
| 0.042 µM | N=C(N)c1ccc(-c2csc(NC3CCN(CC(=O)O)CC3)n2)cc1 |
| 6 µM | N=C(N)c1ccc(-c2csc(NC3CCN(C(C(=O)O)c4ccccc4Cl)CC3)n2)cc1 (stereo not drawn) |
| 0.065 µM | N=C(N)c1ccc(-c2csc(NC3CCN(C(C(=O)O)c4ccccc4)CC3)n2)cc1 (stereo not drawn) |
| 0.085 µM | N=C(N)c1ccc(-c2csc(NC3CCN(C(CC(=O)O)C(=O)O)CC3)n2)cc1 (stereo not drawn) |
| 0.25 µM | CC(C(=O)O)N1CCC(Nc2nc(-c3ccc(C(=N)N)cc3)cs2)CC1 (stereo not drawn) |
| 1.35 µM | CCc1ccccc1Nc1nc(-c2cccnc2)cs1 |
| 2.19 µM | CCc1cccc(CC)c1Nc1nc(-c2cccnc2)cs1 |
| 0.484 µM | Fc1ccccc1Nc1nc(-c2cccnc2)cs1 |
| 2.89 µM | c1cncc(-c2csc(Nc3cccc4ccccc34)n2)c1 |
| 1.41 µM | Nc1nc(-c2cccnc2)c[s+]1[O-] (stereo not drawn) |
| 2 µM | Cc1ccc(Nc2nc(-c3cccnc3)cs2)cc1 |

| Compound | IC50 |
| --- | --- |
| N=C(N)c1ccc(-c2csc(N(CCC(=O)O)C3CCN(CC(=O)O)CC3)n2)cc1 | 0.046 µM |
| N=C(N)c1ccc(-c2csc(N(Cc3ccccc3)C3CCN(CC(=O)O)CC3)n2)cc1 | 0.23 µM |
| CN(c1nc(-c2ccc(C(=N)N)cc2)cs1)C1CCN(CC(=O)O)CC1 | 0.16 µM |
| N=C(N)c1ccc(-c2csc(N(CCCC(=O)O)C3CCN(CC(=O)O)CC3)n2)cc1 | 0.096 µM |
| N=C(N)c1ccc(-c2csc(N(CC(=O)O)C3CCN(CC(=O)O)CC3)n2)cc1 | 0.17 µM |
